Measured values: ChEMBL document CHEMBL5584259, “NMR-Guided Isolation of Anti-inflammatory Carabranolides from the Fruits of Carpesium abrotanoides L” (J Nat Prod, 2024)

What was measured:
RAW264.7 [1] = test: Cytotoxicity against mouse RAW264.7 cells assessed as reduction in cell viability up to 20 uM incubated for 24 hrs by MTT assay; format: toxicity, cell-based; details: raw264.7, 24 h
Outline: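 Viability read by MTT in parallel with the NO assay: RAW264.7 at 1 × 10^5/well, compound at 1.25–20 μM in triplicate, LPS 100 ng/mL for 24 h.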

RAW264.7 [2] = test: Antiinflammatory activity in mouse RAW264.7 cells assessed as inhibition of LPS-induced NO production incubated for 24 hrs by Griess reagent based assay; format: functional, cell-based; details: for IC50: RAW264.7, 24 h
Outline: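 RAW264.7 (ATCC) grown in DMEM + 10% FBS, 37 °C, 5% CO2. Cells at 1 × 10^5/well treated with compound or dexamethasone at 1.25, 2.5, 5, 10, 20 μM in triplicate, then stimulated with LPS 100 ng/mL for 24 h. Supernatant nitrite measured with Griess reagent, absorbance 550 nm; IC50 from concentration series.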

RAW264.7 [3] = test: Antiinflammatory activity in mouse RAW264.7 cells assessed as inhibition of LPS-induced iNOS protein expression incubated for 24 hrs by Western blot analysis; format: functional, cell-based; details: dose 5-20 µM
Outline: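 Cells seeded at 5 × 10^5/well, exposed to compound at 10, 20, 40 μM or dexamethasone 5 μM, then LPS 0.5 μg/mL for 24 h. RIPA lysates run on 8% SDS-PAGE, transferred to PVDF. Probed overnight at 4 °C for iNOS with GAPDH as loading control, then secondary antibody 1 h at room temperature.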

IC50 (RAW264.7 [2]) [µM]	SMILES	Activity (RAW264.7 [1])	inhibition (RAW264.7 [2])	inhibition (RAW264.7 [3])
15.1	C=C1C(=O)O[C@@H]2C[C@]3(C)[C@@H](CC[C@@H](C)OC(=O)CCCCCCC[C@H]4OC(=O)C[C@H]4O)[C@@H]3C[C@H]12	Non-Toxic	–	–
9.35	C=C1C(=O)O[C@@H]2C[C@]3(C)C(CC[C@@H](C)OC(=O)CCCCCCCC(=O)O)[C@@H]3C[C@H]12 (stereo not given in full)	Non-Toxic	–	–
9.75	C=C1C(=O)O[C@@H]2C[C@]3(C)C(CC[C@@H](C)OC(=O)CCCCCCCCO)[C@@H]3C[C@H]12 (stereo not given in full)	Non-Toxic	–	–
9.87	C=C1C(=O)O[C@@H]2C[C@]3(C)[C@@H](CC[C@@H](C)OC(=O)CCCCCCCCC(O)CCCCCCO)[C@@H]3C[C@H]12 (stereo not given in full)	Non-Toxic	–	–
8.52	C[C@@H]1C[C@H]2[C@@H]3CCC4=CC(=O)C=C[C@]4(C)[C@@]3(F)[C@@H](O)C[C@]2(C)[C@@]1(O)C(=O)CO [DEXAMETHASONE]	–	–	–
11.6	C=C1C(=O)O[C@@H]2C[C@]3(C)[C@@H](CC[C@@H](C)OC(=O)CCCC[C@@H](O)/C=C/[C@@H](O)[C@H](O)CCCCCCCC)[C@@H]3C[C@H]12	Non-Toxic	–	–
5.82	C=C1C(=O)O[C@@H]2C[C@]3(C)[C@@H](CC[C@@H](C)OC(=O)Cc4ccc(O)cc4C)[C@@H]3C[C@H]12	Non-Toxic	Dose-Dependent Effect	Dose-Dependent Effect
> 20	C=C1C(=O)O[C@@H]2C[C@]3(C)[C@@H](CC[C@@H](C)OC(=O)CCCCCCCCCCCCCCC)[C@@H]3C[C@H]12	Non-Toxic	–	–
8.67	C=C1C(=O)O[C@@H]2C[C@]3(C)[C@@H](CC[C@@H](C)OC(=O)CCCCCCC[C@@H]4OC(=O)C[C@H]4O)[C@@H]3C[C@H]12	Non-Toxic	Dose-Dependent Effect	Dose-Dependent Effect
5.64	C=C1C(=O)O[C@@H]2C[C@]3(C)[C@@H](CC[C@@H](C)OC(C)=O)[C@@H]3C[C@H]12	Non-Toxic	Dose-Dependent Effect	Dose-Dependent Effect
11.8	C=C1C(=O)O[C@@H]2C[C@]3(C)[C@@H](CC[C@@H](C)OC(=O)CCCC[C@H](O)/C=C/[C@@H](O)[C@H](O)CCCCCCCC)[C@@H]3C[C@H]12	Non-Toxic	–	–
> 20	C=C1C(=O)O[C@@H]2C[C@]3(C)[C@@H](CC[C@@H](C)OC(=O)CCCCCCC/C=C/C/C=C/CCCCC)[C@@H]3C[C@H]12	Non-Toxic	–	–
9.15	C=C1C(=O)O[C@@H]2C[C@]3(C)[C@@H](CC[C@@H](C)OC(=O)CC4CCC(=O)C=C4C)[C@@H]3C[C@H]12 (stereo not given in full)	Non-Toxic	Dose-Dependent Effect	Dose-Dependent Effect
> 20	C=C1C(=O)O[C@@H]2C[C@]3(C)C(CC[C@@H](C)OC(=O)C[C@@H](O)CCCCCCCCCCCCCC)[C@@H]3C[C@H]12 (stereo not given in full)	Non-Toxic	–	–
